{"source": "ChEMBL document CHEMBL4190374", "about": "“Structure-Function Evaluation of Imidazopyridine Derivatives Selective for δ-Subunit-Containing γ-Aminobutyric Acid Type A (GABAA) Receptors” (J Med Chem, 2018)", "key": {"[1]": {"target": "Gamma-aminobutyric acid receptor subunit alpha-1/beta-3 (Rattus norvegicus, UniProt P62813+P63079)", "sequence (P62813 whole entry)": "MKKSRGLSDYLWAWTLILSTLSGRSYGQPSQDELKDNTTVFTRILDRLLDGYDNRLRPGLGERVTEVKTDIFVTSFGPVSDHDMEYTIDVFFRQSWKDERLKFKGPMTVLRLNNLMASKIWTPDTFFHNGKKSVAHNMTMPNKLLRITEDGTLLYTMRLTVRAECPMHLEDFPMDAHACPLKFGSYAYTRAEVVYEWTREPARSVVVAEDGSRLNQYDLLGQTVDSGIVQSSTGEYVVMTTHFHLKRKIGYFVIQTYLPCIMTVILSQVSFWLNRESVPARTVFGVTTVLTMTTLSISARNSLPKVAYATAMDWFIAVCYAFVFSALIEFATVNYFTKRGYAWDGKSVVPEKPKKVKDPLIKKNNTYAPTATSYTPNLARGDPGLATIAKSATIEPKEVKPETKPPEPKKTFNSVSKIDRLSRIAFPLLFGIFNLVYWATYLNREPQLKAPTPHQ", "sequence (P63079 whole entry)": "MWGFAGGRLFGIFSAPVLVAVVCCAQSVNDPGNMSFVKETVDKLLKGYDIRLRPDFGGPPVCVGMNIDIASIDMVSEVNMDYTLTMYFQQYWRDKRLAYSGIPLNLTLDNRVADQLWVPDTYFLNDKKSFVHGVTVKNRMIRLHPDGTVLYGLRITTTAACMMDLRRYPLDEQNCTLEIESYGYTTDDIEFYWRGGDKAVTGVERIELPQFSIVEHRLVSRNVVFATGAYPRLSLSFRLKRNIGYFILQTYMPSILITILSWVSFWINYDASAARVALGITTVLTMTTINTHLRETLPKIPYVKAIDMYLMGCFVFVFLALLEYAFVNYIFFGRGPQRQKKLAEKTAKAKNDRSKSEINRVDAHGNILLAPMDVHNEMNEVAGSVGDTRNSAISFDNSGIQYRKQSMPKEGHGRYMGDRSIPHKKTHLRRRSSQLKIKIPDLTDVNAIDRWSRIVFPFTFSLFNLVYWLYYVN", "assay": "Modulation of rat […] GABA-A receptor alpha1beta3 expressed in HEK293 cells in presence of GABA by patch-clamp assay", "format": "cell-based", "in_short": "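Whole-cell patch clamp on eGFP-co-transfected HEK 293 cells expressing rat subunits, recorded 48 h post-transfection. KCl/KOH-based pipette solution, pH 7.2. Rising compound concentrations up to 10 µM co-applied with the receptor-specific GABA EC20. Peak currents fitted to a logistic function giving EC50, Hill coefficient and % modulation, mean ± S.E. of n experiments.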"}, "[2]": {"target": "GABA A receptor alpha-6/beta-2/gamma-2 (Rattus norvegicus, UniProt P18508+P30191+P63138)", "sequence (P18508 whole entry)": "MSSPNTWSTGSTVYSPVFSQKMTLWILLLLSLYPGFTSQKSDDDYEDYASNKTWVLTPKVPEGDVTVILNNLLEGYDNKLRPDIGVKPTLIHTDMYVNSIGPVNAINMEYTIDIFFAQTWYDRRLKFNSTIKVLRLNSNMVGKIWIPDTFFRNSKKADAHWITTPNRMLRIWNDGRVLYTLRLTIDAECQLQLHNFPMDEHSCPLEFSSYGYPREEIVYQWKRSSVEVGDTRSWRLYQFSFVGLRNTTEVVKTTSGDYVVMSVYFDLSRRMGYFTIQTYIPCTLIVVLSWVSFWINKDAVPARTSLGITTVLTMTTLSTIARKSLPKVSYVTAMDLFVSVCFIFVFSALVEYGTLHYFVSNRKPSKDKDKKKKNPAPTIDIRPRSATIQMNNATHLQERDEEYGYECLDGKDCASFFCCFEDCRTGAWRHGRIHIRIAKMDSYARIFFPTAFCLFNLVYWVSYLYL", "sequence (P30191 whole entry)": "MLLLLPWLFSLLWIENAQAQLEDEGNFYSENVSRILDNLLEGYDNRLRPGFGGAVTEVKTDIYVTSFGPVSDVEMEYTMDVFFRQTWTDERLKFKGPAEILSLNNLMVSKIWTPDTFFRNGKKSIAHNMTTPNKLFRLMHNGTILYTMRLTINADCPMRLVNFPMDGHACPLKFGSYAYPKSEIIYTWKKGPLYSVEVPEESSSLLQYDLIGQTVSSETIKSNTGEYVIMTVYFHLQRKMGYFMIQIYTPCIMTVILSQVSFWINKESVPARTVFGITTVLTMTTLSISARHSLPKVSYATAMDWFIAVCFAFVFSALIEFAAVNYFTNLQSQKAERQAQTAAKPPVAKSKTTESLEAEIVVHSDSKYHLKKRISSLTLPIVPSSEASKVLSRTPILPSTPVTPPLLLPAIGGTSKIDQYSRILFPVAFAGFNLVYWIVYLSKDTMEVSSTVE", "sequence (P63138 whole entry)": "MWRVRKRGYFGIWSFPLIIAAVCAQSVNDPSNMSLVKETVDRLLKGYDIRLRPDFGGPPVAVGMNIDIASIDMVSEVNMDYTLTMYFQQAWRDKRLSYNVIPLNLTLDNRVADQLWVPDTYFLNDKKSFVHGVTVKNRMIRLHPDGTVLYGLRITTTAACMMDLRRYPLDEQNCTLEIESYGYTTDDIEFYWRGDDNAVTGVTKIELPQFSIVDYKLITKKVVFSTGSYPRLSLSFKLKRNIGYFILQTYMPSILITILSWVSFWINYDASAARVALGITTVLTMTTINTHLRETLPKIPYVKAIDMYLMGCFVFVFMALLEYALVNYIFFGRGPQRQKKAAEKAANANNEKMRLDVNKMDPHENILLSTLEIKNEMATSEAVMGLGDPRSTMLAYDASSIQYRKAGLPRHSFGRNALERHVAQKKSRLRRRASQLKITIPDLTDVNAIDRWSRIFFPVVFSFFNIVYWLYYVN", "assay": "Displacement of [3H]EBOB from rat GABA-A receptor alpha6beta2gamma2 expressed in HEK293 cell membranes after 90 mins by liquid scintillation counting analysis", "in_short": "(§1)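 Crude membranes from HEK 293 cells transiently Ca-phosphate-transfected with rat subunit cDNAs, harvested at 48 h. Membranes (150-200 µg protein) incubated with 3 nM [3H]EBOB in 50 mM Tris/citrate pH 7.3 plus 0.2 M NaCl. Compound up to 10 µM, final DMSO 0.1%, no GABA, 90 min at 21 °C. Bound radioligand collected by GF/C filtration and counted by scintillation.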"}, "[3]": {"target": "Gamma-aminobutyric acid receptor subunit alpha-4/beta-3/delta (Rattus norvegicus) (UniProt P18506+P28471+P63079)", "assay": "Modulation of rat […] GABA-A receptor alpha4beta3delta expressed in HEK293 cells up to 10 uM in presence of GABA by patch-clamp assay relative to control", "format": "cell-based", "in_short": "(§2)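 Rat GABA-A subunits were transiently co-transfected with eGFP into HEK293 cells on coverslips. Fluorescent cells were recorded by whole-cell patch clamp 48 h later; bath pH 7.4, KCl/KOH pipette pH 7.2. Compound was applied at increasing concentrations up to 10 µM with the receptor-specific GABA EC20. Peak currents were fitted logistically for EC50, Hill and % modulation, as mean ± S.E.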"}, "[4]": {"target": "Gamma-aminobutyric acid receptor subunit alpha-6/beta-3/delta (Rattus norvegicus) (UniProt P18506+P30191+P63079)", "assay": "Displacement of [3H]EBOB from rat GABA-A receptor alpha6beta3delta expressed in HEK293 cell membranes up to 10 uM after 90 mins by liquid scintillation counting analysis relative to control", "in_short": "as §1"}, "[5]": {"target": "T1, Gamma-aminobutyric acid receptor subunit alpha-1/beta-3/delta (Rattus norvegicus) (UniProt P18506+P62813+P63079)", "assay": "Agonist activity at rat […] GABA-A receptor alpha1beta3delta expressed in HEK293 cells assessed as ratio of I0 to GABA Imax at 10 uM in absence of GABA by patch-clamp assay", "format": "cell-based", "in_short": "(§3)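 Whole-cell patch clamp on single fluorescent HEK 293 cells 48 h after transient co-transfection with rat subunit cDNAs plus eGFP. Extracellular solution 135 mM NaCl, 5.3 mM KCl, 2 mM CaCl2, 2 mM MgSO4, 10 mM HEPES pH 7.4, perfused 3 mL/min. Compound at 10 µM without GABA. Current expressed relative to 1 mM GABA at the same receptor (I0/Imax GABA), mean ± S.D. of n experiments.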"}, "[6]": {"target": "Gamma-aminobutyric acid receptor subunit alpha-4/beta-3 (Rattus norvegicus) (UniProt P28471+P63079)", "assay": "Modulation of rat […] GABA-A receptor alpha4beta3 expressed in HEK293 cells up to 10 uM in presence of GABA by patch-clamp assay relative to control", "format": "cell-based", "in_short": "as §2"}, "[7]": {"target": "T2, Gamma-aminobutyric acid receptor subunit alpha-1/beta-3 (Rattus norvegicus) (UniProt P62813+P63079)", "assay": "Displacement of [3H]EBOB from rat GABA-A receptor alpha1beta3 expressed in HEK293 cell membranes at 10 uM after 90 mins by liquid scintillation counting analysis relative to control", "in_short": "as §1"}, "[8]": {"target": "Gamma-aminobutyric acid receptor subunit alpha-4/beta-3/gamma-2 (Rattus norvegicus) (UniProt P18508+P28471+P63079)", "assay": "Modulation of rat eGFP-fused GABA-A receptor alpha4beta3gamma2 expressed in HEK293 cells at <=1 uM in presence of GABA by patch-clamp assay relative to control", "format": "cell-based"}, "[9]": {"target": "T1, Gamma-aminobutyric acid receptor subunit alpha-1/beta-3/delta (Rattus norvegicus)", "assay": "Modulation of rat […] GABA-A receptor alpha1beta3delta expressed in HEK293 cells up to 10 uM in presence of GABA by patch-clamp assay relative to control", "format": "cell-based", "in_short": "as §2"}, "[10]": {"target": "Gamma-aminobutyric acid receptor subunit alpha-6/beta-2/delta (Rattus norvegicus, UniProt P18506+P30191+P63138)", "sequence (P18506 whole entry)": "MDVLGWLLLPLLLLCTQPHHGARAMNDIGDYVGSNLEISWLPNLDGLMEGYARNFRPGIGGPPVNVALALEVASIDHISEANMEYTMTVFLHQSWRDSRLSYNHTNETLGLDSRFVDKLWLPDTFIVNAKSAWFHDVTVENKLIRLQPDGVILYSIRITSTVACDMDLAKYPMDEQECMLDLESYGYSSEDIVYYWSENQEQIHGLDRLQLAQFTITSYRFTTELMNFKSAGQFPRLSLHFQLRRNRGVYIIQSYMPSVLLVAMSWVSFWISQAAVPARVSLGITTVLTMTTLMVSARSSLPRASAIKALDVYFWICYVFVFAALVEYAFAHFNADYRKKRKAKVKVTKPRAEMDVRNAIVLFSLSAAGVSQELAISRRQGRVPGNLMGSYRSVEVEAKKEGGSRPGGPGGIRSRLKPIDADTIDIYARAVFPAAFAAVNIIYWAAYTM", "sequence (P30191 whole entry)": "as the sequence (P30191 whole entry) above", "sequence (P63138 whole entry)": "as the sequence (P63138 whole entry) above", "assay": "Displacement of [3H]EBOB from rat GABA-A receptor alpha6beta2delta expressed in HEK293 cell membranes after 90 mins by liquid scintillation counting analysis", "in_short": "as §1"}, "[11]": {"target": "T3, Gamma-aminobutyric acid receptor subunit alpha-6/beta-3/gamma-2 (Rattus norvegicus, UniProt P18508+P30191+P63079)", "T3 sequence (P18508 whole entry)": "as the sequence (P18508 whole entry) above", "T3 sequence (P30191 whole entry)": "as the sequence (P30191 whole entry) above", "T3 sequence (P63079 whole entry)": "as the sequence (P63079 whole entry) above", "assay": "(§4) Displacement of [3H]EBOB from rat GABA-A receptor alpha6beta3gamma2 expressed in HEK293 cell membranes after 90 mins in presence of GABA by liquid scintillation counting analysis"}, "[12]": {"target": "T4, Gamma-aminobutyric acid receptor subunit alpha-6/beta-3/gamma-2 (Rattus norvegicus) (UniProt P18508+P30191+P63079)", "assay": "as §4"}, "[13]": {"target": "Gamma-aminobutyric acid receptor subunit alpha-6/beta-3/delta (Rattus norvegicus, UniProt P18506+P30191+P63079)", "sequence (P18506 whole entry)": "as the sequence (P18506 whole entry) above", "sequence (P30191 whole entry)": "as the sequence (P30191 whole entry) above", "sequence (P63079 whole entry)": "as the sequence (P63079 whole entry) above", "assay": "Displacement of [3H]EBOB from rat GABA-A receptor alpha6beta3delta expressed in HEK293 cell membranes after 90 mins by liquid scintillation counting analysis", "in_short": "as §1"}, "[14]": {"target": "T5, Gamma-aminobutyric acid receptor subunit alpha-4/beta-3 (Rattus norvegicus, UniProt P28471+P63079)", "T5 sequence (P28471 whole entry)": "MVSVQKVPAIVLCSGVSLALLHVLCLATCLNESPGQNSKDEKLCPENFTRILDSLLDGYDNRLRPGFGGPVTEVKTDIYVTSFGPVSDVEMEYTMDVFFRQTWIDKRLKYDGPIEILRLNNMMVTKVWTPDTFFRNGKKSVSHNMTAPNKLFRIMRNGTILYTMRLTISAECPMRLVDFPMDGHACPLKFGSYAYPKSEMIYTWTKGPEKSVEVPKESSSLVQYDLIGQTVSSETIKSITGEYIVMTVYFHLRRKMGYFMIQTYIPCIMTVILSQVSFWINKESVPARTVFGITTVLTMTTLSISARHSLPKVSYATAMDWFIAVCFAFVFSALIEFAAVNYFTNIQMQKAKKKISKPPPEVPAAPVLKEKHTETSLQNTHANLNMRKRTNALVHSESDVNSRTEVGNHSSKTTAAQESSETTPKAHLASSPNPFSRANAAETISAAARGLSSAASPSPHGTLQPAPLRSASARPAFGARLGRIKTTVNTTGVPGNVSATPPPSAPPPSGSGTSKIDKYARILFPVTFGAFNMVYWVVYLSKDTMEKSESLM", "T5 sequence (P63079 whole entry)": "as the sequence (P63079 whole entry) above", "assay": "Modulation of rat […] GABA-A receptor alpha4beta3 expressed in HEK293 cells in presence of GABA by patch-clamp assay", "format": "cell-based", "in_short": "as §2"}, "[15]": {"target": "T2, Gamma-aminobutyric acid receptor subunit alpha-1/beta-3 (Rattus norvegicus)", "assay": "Agonist activity at rat […] GABA-A receptor alpha1beta3 expressed in HEK293 cells assessed as ratio of I0 to GABA Imax at 10 uM in absence of GABA by patch-clamp assay", "format": "cell-based", "in_short": "as §3"}, "Rattus norvegicus": {"species": "Rattus norvegicus", "assay": "Selectivity ratio of IC50 for rat GABA-A receptor alpha6beta2 expressed in HEK293 cells to IC50 for rat GABA-A receptor alpha6beta2delta expressed in HEK293 cells", "format": "cell-based"}, "[16]": {"target": "T3, Gamma-aminobutyric acid receptor subunit alpha-6/beta-3/gamma-2", "assay": "Displacement of [3H]EBOB from rat GABA-A receptor alpha6beta3gamma2 expressed in HEK293 cell membranes after 90 mins by liquid scintillation counting analysis", "in_short": "as §1"}, "[17]": {"target": "T5, Gamma-aminobutyric acid receptor subunit alpha-4/beta-3", "assay": "Displacement of [3H]EBOB from rat GABA-A receptor alpha4beta3 expressed in HEK293 cell membranes after 90 mins by liquid scintillation counting analysis", "in_short": "as §1"}, "[18]": {"target": "T4, Gamma-aminobutyric acid receptor subunit alpha-6/beta-3/gamma-2 (Rattus norvegicus)", "assay": "Displacement of [3H]EBOB from rat GABA-A receptor alpha6beta3gamma2 expressed in HEK293 cell membranes up to 10 uM after 90 mins by liquid scintillation counting analysis relative to control", "in_short": "as §1"}, "[19]": {"target": "Gamma-aminobutyric acid receptor subunit alpha-6/beta-3 (Rattus norvegicus, UniProt P30191+P63079)", "sequence (P30191 whole entry)": "as the sequence (P30191 whole entry) above", "sequence (P63079 whole entry)": "as the sequence (P63079 whole entry) above", "assay": "Displacement of [3H]EBOB from rat GABA-A receptor alpha6beta3 expressed in HEK293 cell membranes after 90 mins by liquid scintillation counting analysis", "in_short": "as §1"}}, "note": "Activity calls are given as the source filed them. The calls are words filed in the database; no cut-off is given here.", "data": [{"smiles": "O=C(Nc1c(-c2cccs2)nc2c(Br)cc(Br)cn12)c1ccc(Cl)cc1", "values": [{"measurement": "EC50", "setting": "[1]", "result": 100, "unit": "nM"}, {"measurement": "IC50", "setting": "[2]", "result": 1130, "unit": "nM"}, {"measurement": "Activity", "setting": "[3]", "result": 297, "unit": "%"}, {"measurement": "Imax", "setting": "[4]", "result": 84, "unit": "%"}, {"measurement": "Ratio", "setting": "[5]", "result": 0.323}, {"measurement": "Activity", "setting": "[6]", "result": 168, "unit": "%"}, {"measurement": "Imax", "setting": "[7]", "result": 25, "unit": "%"}, {"measurement": "Activity", "setting": "[8]", "result": "inactive"}, {"measurement": "Activity", "setting": "[9]", "result": 201, "unit": "%"}, {"measurement": "IC50", "setting": "[10]", "result": 150, "unit": "nM"}, {"measurement": "IC50", "setting": "[11]", "result": 1090, "unit": "nM"}, {"measurement": "Imax", "setting": "[12]", "result": 93, "unit": "%"}, {"measurement": "IC50", "setting": "[13]", "result": 310, "unit": "nM"}, {"measurement": "EC50", "setting": "[14]", "result": 60, "unit": "nM"}, {"measurement": "Ratio", "setting": "[15]", "result": 0.074}, {"measurement": "Ratio IC50", "setting": "Rattus norvegicus", "result": 4}, {"measurement": "IC50", "setting": "[16]", "result": 930, "unit": "nM"}, {"measurement": "IC50", "setting": "[17]", "result": 1860, "unit": "nM"}, {"measurement": "Imax", "setting": "[18]", "result": 94, "unit": "%"}, {"measurement": "IC50", "setting": "[19]", "result": 790, "unit": "nM"}]}]}
